The structures appear in SMILES notation. Active and inactive are the calls of the source. The calls are words filed in the database; no cut-off is given here.

Test system in the first test: not listed separately
Briefly: Down regulation of OPN expression in human MDA-MB-435 cells at 10 uM measured after 24 hrs by Western blot analysis relative to control. It is filed as functional. In short, it runs like this:
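MDA-MB-435 cells (1x10^6 per 6 cm plate) grown 24 h in DMEM/10% FBS with penicillin-streptomycin, 37 °C, 5% CO2, then serum-starved 24 h. Treated 24 h with compound at 10 µM against a DMSO control. Secreted OPN in serum-free supernatant run on non-reducing 10% SDS-PAGE. Lysate β-actin run on 10% SDS-PAGE. Both probed with monoclonal antibodies, read by chemiluminescence and quantified by densitometry.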
For the compound `CC(CCC1OC(c2ccc([N+](=O)[O-])cc2)OOC1(C)C)CCn1cc(COCCNCCOCc2cn(CCC(C)CCC3OC(c4ccc([N+](=O)[O-])cc4)OOC3(C)C)nn2)nn1` (stereo unspecified), the “fold change (FC)” value amounted to 0.28.

Consider `CC(CCC1OC(c2ccccc2)OOC1(C)C)CCn1cc(COCCNCCOCc2cn(CCC(C)CCC3OC(c4ccccc4)OOC3(C)C)nn2)nn1` (stereo unspecified), for which the “fold change (FC)” value was found to be 0.11.

Regarding `COc1ccc(C2OOC(C)(C)C(CCC(C)CCn3cc(COCCNCCOCc4cn(CCC(C)CCC5OC(c6ccc(OC)cc6)OOC5(C)C)nn4)nn3)O2)cc1` (stereo unspecified), the “fold change (FC)” value is reported as 0.43.

`CC(CCC1OC(c2ccc(F)cc2)OOC1(C)C)CCn1cc(COCCNCCOCc2cn(CCC(C)CCC3OC(c4ccc(F)cc4)OOC3(C)C)nn2)nn1` (stereo unspecified): the “fold change (FC)” value amounted to 0.17.

For `CC(CCC1OC(c2cccc(Br)c2)OOC1(C)C)CCn1cc(COCCNCCOCc2cn(CCC(C)CCC3OC(c4cccc(Br)c4)OOC3(C)C)nn2)nn1` (stereo unspecified), the “fold change (FC)” value is listed as 0.26.

For `CC(CCC1OC(c2ccc3c(c2)OCO3)OOC1(C)C)CCn1cc(COCCNCCOCc2cn(CCC(C)CCC3OC(c4ccc5c(c4)OCO5)OOC3(C)C)nn2)nn1` (stereo unspecified), the “fold change (FC)” value is listed as 0.33.

Regarding `CC(CCC1OC(c2ccc(Cl)cc2)OOC1(C)C)CCn1cc(COCCNCCOCc2cn(CCC(C)CCC3OC(c4ccc(Cl)cc4)OOC3(C)C)nn2)nn1` (stereo unspecified), the “fold change (FC)” value came to 0.45.

Turning to `CC(CCC1OC2(CCCCC2)OOC1(C)C)CCn1cc(COCCNCCOCc2cn(CCC(C)CCC3OC4(CCCCC4)OOC3(C)C)nn2)nn1` (stereo unspecified), the “fold change (FC)” value turned out to be 0.27.

For `Cc1ccc(C2OOC(C)(C)C(CCC(C)CCn3cc(COCCNCCOCc4cn(CCC(C)CCC5OC(c6ccc(C)cc6)OOC5(C)C)nn4)nn3)O2)cc1` (stereo unspecified), the “fold change (FC)” value was 0.15.

Test system in the next test: not listed separately
The experiment in a line: (§1) Down regulation of OPN expression in human MDA-MB-435 cells at 50 uM measured after 24 hrs by Western blot analysis relative to control. The test is classed as functional. An outline of the steps: (§2)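 MDA-MB-435 cells (1x10^6 per 6 cm plate) grown 24 h in DMEM/10% FBS with penicillin-streptomycin, 37 °C, 5% CO2, then serum-starved 24 h. Treated 24 h with compound at 50 µM against a DMSO control. Secreted OPN in serum-free supernatant run on non-reducing 10% SDS-PAGE. Lysate β-actin run on 10% SDS-PAGE. Both probed with monoclonal antibodies, read by chemiluminescence and quantified by densitometry.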
With `C[C@@H]1CC[C@H]2[C@@H](C)C(O)O[C@@H]3O[C@]4(C)CC[C@@H]1[C@]32OO4` (stereo partly specified), the “fold change (FC)” value was 0.45.

`CC(CCC1OC(c2ccc(Cl)cc2)OOC1(C)C)CCn1cc(COC2[C@H]3OCO[C@H]3CO[C@@]23COC(C)(C)O3)nn1` (stereo partly specified): the “fold change (FC)” value was found to be 0.15.

Regarding `C[C@@H]1CC[C@H]2[C@@H](C)C(OCc3cn(Cc4ccccc4)nn3)O[C@@H]3O[C@]4(C)CC[C@@H]1[C@]32OO4` (stereo partly specified), the “fold change (FC)” value is listed as 0.3.

For the compound `CC(CCC1OC(c2cccc(Br)c2)OOC1(C)C)CCn1cc(COC2[C@H]3OCO[C@H]3CO[C@@]23COC(C)(C)O3)nn1` (stereo partly specified), the “fold change (FC)” value was determined as 0.15.

With `CC(CCC1OC(c2ccco2)OOC1(C)C)CCn1cc(COC2[C@H]3OCO[C@H]3CO[C@@]23COC(C)(C)O3)nn1` (stereo partly specified), the “fold change (FC)” value stood at 0.12.

For `COc1ccc(C2OOC(C)(C)C(CCC(C)CCn3cc(COC4[C@H]5OCO[C@H]5CO[C@@]45COC(C)(C)O5)nn3)O2)cc1` (stereo partly specified), the “fold change (FC)” value is listed as 0.2.

The subject of another test is MDA-MB-435. The test is described as §1. It is filed as functional. An outline of the steps: as §2
Turning to `CC(CCC1OC(c2ccccc2Br)OOC1(C)C)CCn1cc(-c2ccc(-c3cn(CCC(C)CCC4OC(c5ccccc5Br)OOC4(C)C)nn3)cc2)nn1` (stereo unspecified), the inhibition entry is “inactive”.

In the case of `C[C@@H]1CC[C@H]2[C@@H](C)C(=O)O[C@@H]3O[C@@]4(C)CC[C@@H]1[C@]32OO4`, the inhibition result was “inactive”.

Regarding `CC(CCC1OC2(CCCCC2)OOC1(C)C)CCn1cc(-c2ccc(-c3cn(CCC(C)CCC4OC5(CCCCC5)OOC4(C)C)nn3)cc2)nn1` (stereo unspecified), the inhibition entry was “inactive”.

For `Cc1ccc(C2OOC(C)(C)C(CCC(C)CCn3cc(COC4[C@H]5OCO[C@H]5CO[C@@]45COC(C)(C)O5)nn3)O2)cc1` (stereo partly specified), the inhibition entry is “inactive”.

Consider `CC(CCC1OC(c2ccccc2Br)OOC1(C)C)CCn1cc(COC2[C@H]3OCO[C@H]3CO[C@@]23COC(C)(C)O3)nn1` (stereo partly specified), for which the inhibition result was “inactive”.

As to `CC(CCC1OC(c2cccc3ccccc23)OOC1(C)C)CCn1cc(-c2ccc(-c3cn(CCC(C)CCC4OC(c5cccc6ccccc56)OOC4(C)C)nn3)cc2)nn1` (stereo unspecified), the inhibition result is “inactive”.

As to `CC(CCC1OC(c2ccc3c(c2)OCO3)OOC1(C)C)CCn1cc(COC2[C@H]3OCO[C@H]3CO[C@@]23COC(C)(C)O3)nn1` (stereo partly specified), the inhibition result is “inactive”.

For `COc1ccc(C2OOC(C)(C)C(CCC(C)CCn3cc(-c4ccc(-c5cn(CCC(C)CCC6OC(c7ccc(OC)cc7)OOC6(C)C)nn5)cc4)nn3)O2)cc1` (stereo unspecified), the inhibition entry is “inactive”.

Turning to `CC(CCC1OC(c2cccc3ccccc23)OOC1(C)C)CCn1cc(COC2[C@H]3OCO[C@H]3CO[C@@]23COC(C)(C)O3)nn1` (stereo partly specified), the inhibition result is “inactive”.

Turning to `CC(CCC1OC(c2ccc3c(c2)OCO3)OOC1(C)C)CCn1cc(-c2ccc(-c3cn(CCC(C)CCC4OC(c5ccc6c(c5)OCO6)OOC4(C)C)nn3)cc2)nn1` (stereo unspecified), the inhibition entry was “inactive”.

Turning to `CC(CCC1OC(c2ccc(Cl)cc2)OOC1(C)C)CCn1cc(-c2ccc(-c3cn(CCC(C)CCC4OC(c5ccc(Cl)cc5)OOC4(C)C)nn3)cc2)nn1` (stereo unspecified), the inhibition result was “inactive”.

As to `CC(CCC1OC(c2cccc([N+](=O)[O-])c2)OOC1(C)C)CCn1cc(COC2[C@H]3OCO[C@H]3CO[C@@]23COC(C)(C)O3)nn1` (stereo partly specified), the inhibition result is “inactive”.

Consider `CC(CCC1OC(c2ccc([N+](=O)[O-])cc2)OOC1(C)C)CCn1cc(-c2ccc(-c3cn(CCC(C)CCC4OC(c5ccc([N+](=O)[O-])cc5)OOC4(C)C)nn3)cc2)nn1` (stereo unspecified), for which the inhibition result is “inactive”.

For `CC(CCC1OC(c2cccc(Br)c2)OOC1(C)C)CCn1cc(-c2ccc(-c3cn(CCC(C)CCC4OC(c5cccc(Br)c5)OOC4(C)C)nn3)cc2)nn1` (stereo unspecified), the inhibition entry was “inactive”.

For the compound `Cc1ccc(C2OOC(C)(C)C(CCC(C)CCn3cc(-c4ccc(-c5cn(CCC(C)CCC6OC(c7ccc(C)cc7)OOC6(C)C)nn5)cc4)nn3)O2)cc1` (stereo unspecified), the inhibition entry is “inactive”.

Consider `CC(CCC1OC(c2ccc(F)cc2)OOC1(C)C)CCn1cc(COC2[C@H]3OCO[C@H]3CO[C@@]23COC(C)(C)O3)nn1` (stereo partly specified), for which the inhibition entry was “inactive”.

Consider `CC(CCC1OC(c2ccc(F)cc2)OOC1(C)C)CCn1cc(-c2ccc(-c3cn(CCC(C)CCC4OC(c5ccc(F)cc5)OOC4(C)C)nn3)cc2)nn1` (stereo unspecified), for which the inhibition result is “inactive”.

Take `CC(CCC1OC2(CCCCC2)OOC1(C)C)CCn1cc(COC2[C@H]3OCO[C@H]3CO[C@@]23COC(C)(C)O3)nn1` (stereo partly specified): the inhibition entry was “inactive”.

Turning to `CC(CCC1OC(C)(c2ccc(Cl)cc2)OOC1(C)C)CCn1cc(-c2ccc(-c3cn(CCC(C)CCC4OC(C)(c5ccc(Cl)cc5)OOC4(C)C)nn3)cc2)nn1` (stereo unspecified), the inhibition entry was “inactive”.

As to `CC(CCC1OC(c2ccco2)OOC1(C)C)CCn1cc(-c2ccc(-c3cn(CCC(C)CCC4OC(c5ccco5)OOC4(C)C)nn3)cc2)nn1` (stereo unspecified), the inhibition result is “inactive”.

On to `CC(CCC1OC(c2ccc([N+](=O)[O-])cc2)OOC1(C)C)CCn1cc(COC2[C@H]3OCO[C@H]3CO[C@@]23COC(C)(C)O3)nn1` (stereo partly specified), for which the inhibition entry was “inactive”.

Source of the values: ChEMBL document CHEMBL4715848, “1,2,3-Triazole tethered 1,2,4-trioxanes: Studies on their synthesis and effect on osteopontin expression in MDA-MB-435 breast cancer cells” (2020).
